# Results reported in ChEMBL document CHEMBL1131195, “Antileishmanial chalcones: statistical design, synthesis, and three-dimensional quantitative structure-activity relationship analysis” (J Med Chem, 1998).
# How the values were obtained:
# Leishmania donovani [1] = assay: Tested in vitro for anti-leishmanial activity against Leishmania donovani; format: functional, organism-based
# Procedure, shortened: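 In vitro assay using Leishmania donovani promastigotes incubated with increasing chalcone concentrations, with inhibition of parasite proliferation as the read-out.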
# [2] = Inhibitory activity against phytohemagglutininin A-induced proliferation of human lymphocytes; format: functional
# Procedure, shortened: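 Human lymphocytes stimulated with phytohemagglutinin A were incubated in vitro with increasing concentrations of each chalcone, and inhibition of their proliferation was measured.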
# [3] = Inhibitory activity against phytohemagglutininin A-induced proliferation of human lymphocytes; Not tested due to low solubility; format: functional
# Leishmania donovani [4] = assay: Tested in vitro for anti-leishmanial activity against Leishmania. donovani; Not tested due to low solubility; format: functional, organism-based
Structure (SMILES),IC50 (Leishmania donovani [1]) [µM],IC50 (Leishmania donovani [4]),IC50 [2] [µM],IC50 [3]
CCCCOc1ccc(C(=O)/C=C/c2c(OC)cccc2OC)cc1,104,,,
COc1cc(O)ccc1/C=C/C(=O)c1ccc(N(C)C)cc1,49,,111,
C=CCOc1ccc(C(=O)/C=C/c2cc(OC)cc(OC)c2)cc1,27,,25,
"COc1ccc(/C=C/C(=O)c2ccc(OC)cc2)cc1 [4,4'-DIMETHOXYCHALCONE]",106,,112,
COc1cc(OC)c(/C=C/C(=O)c2ccc(O)cc2)c(OC)c1,106,,44,
C=CCOc1ccc(C(=O)/C=C/c2cc(OC)c(CCCC)c(OC)c2)cc1,90,,,Not Active
CCCCCCOc1ccc(C(=O)/C=C/c2ccc(OC)cc2OC)cc1,136,,,Not Active
CN(C)c1ccc(/C=C/C(=O)c2ccc(N(C)C)cc2)cc1,30,,,Not Active
C=CCOc1ccc(C(=O)/C=C/c2ccc(OC)c(OC)c2)cc1,60,,51,
COc1cc(/C=C/C(=O)c2ccc(N(C)C)cc2)cc(OC)c1,,Not Active,,Not Active
CN(C)c1ccc(/C=C/C(=O)c2ccc(O)cc2)cc1,79,,130,
COc1ccc(/C=C/C(=O)c2ccccc2O)c(OC)c1,35,,144,
CN(C)c1ccc(C(=O)/C=C/c2ccc([N+](=O)[O-])cc2)cc1,,Not Active,,Not Active
O=C(/C=C/c1ccc(O)c(O)c1)c1ccc(O)cc1O [BUTEIN],66,,16,
O=C(/C=C/c1ccc(Oc2ccccc2)cc1)c1ccc(F)cc1,42,,33,
CCCCOc1ccc(C(=O)/C=C/c2cc(OC)cc(OC)c2)cc1,35,,52,
COc1cc(/C=C/C(=O)c2ccc(C3CCCCC3)cc2)cc(OC)c1,31,,39,
O=C(/C=C/c1ccc(Oc2ccccc2)cc1)c1ccc(C2CCCCC2)cc1,,Not Active,,Not Active

Structure (SMILES),IC50 (Leishmania donovani [1]) [µM],IC50 (Leishmania donovani [4]),IC50 [2] [µM],IC50 [3]
COc1cccc(/C=C/C(=O)c2ccc(O)cc2)c1OC,89,,70,
COc1cc(O)ccc1/C=C/C(=O)c1ccc(O)cc1 [ECHINATIN],68,,94,
O=C(/C=C/c1ccc(F)cc1)c1ccc(C2CCCCC2)cc1,27,,74,
COc1cccc(OC)c1/C=C/C(=O)c1ccc(O)cc1,82,,60,
COc1ccc(/C=C/C(=O)c2ccc(O)cc2)c(OC)c1,48,,71,
C=CCOc1ccc(C(=O)/C=C/c2cc(OC)ccc2OC)cc1,73,,55,
COc1ccc(/C=C/C(=O)c2ccc(F)cc2F)c(OC)c1,26,,74,
C=CCOc1ccc(C(=O)/C=C/c2c(OC)cccc2OC)cc1,81,,96,
O=C(/C=C/c1ccc([N+](=O)[O-])cc1)c1ccc([N+](=O)[O-])cc1,26,,51,
COc1ccc(C(=O)/C=C/c2ccc(F)cc2F)c(OC)c1,27,,12,
COc1cc(O)cc(C)c1/C=C/C(=O)c1ccc(O)cc1,39,,53,
CCCCCCOc1ccc(C(=O)/C=C/c2ccccc2)cc1,62,,99,
C=CCOc1ccc(C(=O)/C=C/c2cc(OCC=C)ccc2OCC=C)cc1,38,,61,
C=CCOc1ccc(C(=O)/C=C/c2cc(OC)c(OC)c(OC)c2)cc1,41,,30,
CCCCOc1ccc(C(=O)/C=C/c2ccc(OC)cc2OC)cc1,95,,,Not Active
C=CCOc1ccc(C(=O)/C=C/c2cccc(OC)c2OC)cc1,49,,96,
CN(C)c1ccc(/C=C/C(=O)c2ccc([N+](=O)[O-])cc2)cc1,,Not Active,,Not Active
"O=C(/C=C/c1ccc(O)cc1)c1ccc(O)cc1 [4,4'-DIHYDROXYCHALCONE]",83,,59,

# Further compounds by falling IC50 (Leishmania donovani [1]), results first:
IC50 (Leishmania donovani [1]) [µM],IC50 (Leishmania donovani [4]),Structure (SMILES),IC50 [2] [µM],IC50 [3]
26,,CCCCOc1ccccc1/C=C/C(=O)c1ccc(OC)c(OC)c1OC,52,
26,,CCCc1cc(/C=C/C(=O)c2ccc(O)cc2)c(OC)cc1O,41,
23,,COc1ccc(OC)c(/C=C/C(=O)c2ccc(O)cc2)c1,22,
22,,COc1c(/C=C/C(=O)c2ccc(O)cc2)ccc(O)c1C,27,
21,,COc1ccc(C(=O)/C=C/c2ccc([N+](C)(C)C)cc2)c(OC)c1OC,35,
20,,O=C(/C=C/c1ccccc1)c1ccccc1 [CHALCONE],21,
20,,COc1ccc(C(=O)/C=C/c2cccc(N(C)C)c2)c(OC)c1OC,26,
20,,CCCCOc1cccc(C(=O)/C=C/c2ccc(OC)cc2OC)c1,65,
19,,C=CCOc1ccc(C(=O)/C=C/c2cc(OC)c(CCCCCC)c(OC)c2)cc1,15,
18,,COc1cccc(C(=O)/C=C/c2ccc(OC)cc2OC)c1,42,
17,,COc1ccc(C(=O)/C=C/c2cccc([N+](=O)[O-])c2)c(OC)c1OC,36,
16,,COc1cc(/C=C/C(=O)c2ccc([N+](=O)[O-])cc2)cc(OC)c1,20,
16,,COc1ccc(C(=O)/C=C/c2ccc(F)c(F)c2)c(OC)c1,5.3,
16,,COc1cc(OC)c(OC)cc1/C=C/C(=O)c1ccc(O)cc1,28,
16,,COc1ccc(/C=C/C(=O)c2cccc(Br)c2)c(OC)c1,37,
16,,O=C(/C=C/c1ccccc1)c1ccc(O)cc1 [4'-HYDROXYCHALCONE],28,
16,,COc1cc(/C=C/C(=O)c2ccc(O)cc2O)ccc1O [HOMOBUTEIN],31,
16,,COc1ccc(/C=C/C(=O)c2ccccc2OC)c(OC)c1,26,
15,,COc1ccc(C(=O)/C=C/c2ccccc2F)c(OC)c1OC,11,
15,,O=C(/C=C/c1ccc(F)cc1)c1ccc(F)cc1,22,
15,,COc1ccc(/C=C/C(=O)c2ccccc2)c(OC)c1,48,
15,,O=C(/C=C/c1ccccc1)c1ccc(F)cc1,23,

IC50 (Leishmania donovani [1]) [µM],IC50 (Leishmania donovani [4]),Structure (SMILES),IC50 [2] [µM],IC50 [3]
14,,COc1ccc(/C=C/C(=O)c2ccccc2Br)c(OC)c1,35,
13,,C=CC(C)(C)c1cc(/C=C/C(=O)c2ccc(O)cc2)c(OC)cc1O [LICOAGROCHACONE A],48,
12,,COc1cc(/C=C/C(=O)c2ccc(O)cc2)cc(OC)c1,14,
9.7,,COc1ccc(C(=O)/C=C/c2cccc(F)c2)c(OC)c1OC,6.4,
9.7,,CCCCCCc1cc(/C=C/C(=O)c2ccc(O)cc2)c(OC)cc1O,46,
9.3,,COc1ccc(C(=O)/C=C/c2ccccc2O)c(OC)c1OC,9,
8.7,,COc1ccc(C(=O)/C=C/c2cccc(Oc3ccccc3)c2)c(OC)c1OC,17,
8.6,,COc1ccc(/C=C/C(=O)c2cccc([N+](=O)[O-])c2)c(OC)c1,18,
8.6,,COc1ccc(C(=O)/C=C/c2ccc(C#N)cc2)c(OC)c1OC,5.4,
8.3,,COc1cc(/C=C/C(=O)c2ccc(OC)c(OC)c2OC)cc(OC)c1,8.7,
7.8,,COc1ccc(OC)c(C(=O)/C=C/c2ccc(Cl)cc2Cl)c1,5.7,
7.3,,COc1cc(/C=C/C(=O)c2ccccc2N(C)C)cc(OC)c1,5.7,
7.2,,CCCCOc1ccccc1C(=O)/C=C/c1cc(OC)cc(OC)c1,13,
6.3,,COc1ccc(C(=O)/C=C/c2ccc(Cl)cc2Cl)c(OC)c1OC,7.8,
5.9,,COc1ccc(C(=O)/C=C/c2ccccc2[N+](=O)[O-])c(OC)c1OC,7,
5.8,,COc1cc(/C=C/C(=O)c2cccc(N(C)C)c2)cc(OC)c1,5,
5.5,,COc1cc(/C=C/C(=O)c2cccc(F)c2)cc(OC)c1,9.2,
5,,C=CCOc1ccccc1C(=O)/C=C/c1ccc(OC)cc1OC,,Not Active
3.8,,COc1cc(/C=C/C(=O)c2ccccc2O)cc(OC)c1,8.1,
3.7,,COc1cc(/C=C/C(=O)c2cccc(O)c2)cc(OC)c1,3.2,
3.5,,COc1cc(/C=C/C(=O)c2ccccc2F)cc(OC)c1,6,
3.4,,COc1cc(/C=C/C(=O)c2ccccc2[N+](=O)[O-])cc(OC)c1,3.7,
